GRK2 inh = inhibitors of human GRK2 displacing RNA aptamer; P25098; bead flow cytometry, FAM-aptamer displacement from GRK2; inhibition of aptamer binding, % at 10 µM; actives 0.59% (n = 330,000);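 active = inhibition of aptamer binding above 40%, roughly 3 SD of noise, on plates passing a quality check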;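 also: median bead fluorescence of bound FAM aptamer so fluorescent compounds give negative values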
MEX-5 binding = C. elegans MEX-5 TCR-2 RNA binding activity; AID 1832; MEX-5/FITC-TCR2 RNA binding, fluorescence polarization; stronger effect = lower value; Q9XUB2; actives 0.38% (n = 300,000); activity score (negative = inhibition of binding), % at 10 µM;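 active = inhibition past about -25% in most replicates, and total fluorescence under double the plate's negative control median, limit read from the data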;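 also: 0% = DMSO and -100% = 5 µM competing unlabeled TCR2 RNA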
Target sequence (Q9XUB2 whole entry, looked up): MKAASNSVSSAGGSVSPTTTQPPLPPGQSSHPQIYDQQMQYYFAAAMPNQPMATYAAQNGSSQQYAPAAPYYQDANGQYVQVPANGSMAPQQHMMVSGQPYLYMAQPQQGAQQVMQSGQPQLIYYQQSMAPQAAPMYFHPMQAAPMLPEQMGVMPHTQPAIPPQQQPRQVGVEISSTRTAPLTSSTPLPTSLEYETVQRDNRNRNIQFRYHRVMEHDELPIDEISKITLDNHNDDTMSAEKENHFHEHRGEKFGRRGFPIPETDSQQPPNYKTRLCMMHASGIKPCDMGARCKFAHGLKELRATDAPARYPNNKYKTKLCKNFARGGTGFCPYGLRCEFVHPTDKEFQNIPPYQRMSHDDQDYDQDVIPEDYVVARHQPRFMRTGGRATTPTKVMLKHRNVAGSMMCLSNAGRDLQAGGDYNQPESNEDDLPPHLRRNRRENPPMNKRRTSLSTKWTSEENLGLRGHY
T cell HTS = T cell immune modulators affecting CD8 T cell-vesicle binding; actives 0.068% (n = 330,000); 2C CD8+ T cell-vesicle binding, flow cytometry; stronger effect = lower value; response (vesicle binding), % at 7 µM;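 active = response, share of CD8 T cells binding vesicles, and their 90th percentile fluorescence all below set limits, cut at about 80% in these data, passing the limit was not always enough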;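 also: values below 100% mean blocked vesicle binding to the CD8+ T cells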
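Assay system – 2C mouse CD8+ T cells · Also added – QL9-loaded Drosophila micro-vesicles · Timing – Cell–vesicle co-incubation 1.5 h at 37 °C, staining 20 min on ice · Signal – flow cytometry of vesicle-bound cells · Measure – percent CD8+ FL2 mean versus row control · Controls – Peptide-free naked vesicles (low) and QL9 vesicles with 0.7% DMSO vehicle (high)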
Keap1-Nrf2 PPI = inhibitors of human Keap1-Nrf2 protein-protein interaction. actives 0.15% (n = 340,000). inhibition, % at 9.4 µM. Keap1 Kelch-Nrf2 peptide fluorescence polarization, 1536-well. Q14145. AID 504523; in the data active = inhibition above about 12%;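 also: human Keap1 Kelch domain with fluorescein labeled Nrf2 9mer peptide probe; 0% = neutral control wells and 100% = peptide positive control; higher means more block of Keap1 binding to Nrf2 peptide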
LANA DNA inh = KSHV C-LANA DNA binding inhibition; MBP-C-LANA/FAM-LBS DNA binding, fluorescence polarization; inhibition, % at 9 µM; actives 0.078% (n = 340,000); AID 504423;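 active = highest replicate inhibition at or above 60% at 9 µM, even if other replicates fall short; inactive = all replicates below 60% inhibition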;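 also: 0% = neutral control wells and 100% = 4 µM acridine orange control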
EBV gp42 block = EBV gp42 inhibition; Q1HVG2; Fluorescence polarization binding assay, mP read-out; inhibition, % (tested at 21.74 µM); actives 0.42% (n = 220,000); AID 1085; in the data active = inhibition above about 50%
Target sequence (Q1HVG2 whole entry, looked up): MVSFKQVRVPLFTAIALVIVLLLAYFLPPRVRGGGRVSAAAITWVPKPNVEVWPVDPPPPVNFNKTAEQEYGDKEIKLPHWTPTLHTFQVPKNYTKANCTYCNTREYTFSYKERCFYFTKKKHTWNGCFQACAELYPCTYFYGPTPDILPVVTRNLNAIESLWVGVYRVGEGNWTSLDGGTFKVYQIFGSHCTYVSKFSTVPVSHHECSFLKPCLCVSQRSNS
GRK2 CP1 = confirmation of human GRK2 inhibitors displacing RNA aptamer; actives 4% (n = 2,000); bead-bound GRK2, FAM-aptamer displacement, flow cytometry; aptamer displacement, % at 10 µM; shares compounds with GRK2 inh; AID 504451;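 active = aptamer displacement above 40%, near three times the noise of non-fluorescent compounds, on plates passing quality checks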;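 also: negative values mostly reflect intrinsic compound fluorescence rather than true enhancement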
FAM quench CP1 = aptamer fluorescence quenching in GRK2 counter-screen; Carboxyfluorescein RNA aptamer on beads, flow cytometry quenching; stronger effect = lower value; AID 504580; 2,000 tested, under 10 active; shares compounds with GRK2 inh; fluorescence response (% of DMSO), % at 10 µM;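 active = compounds that quench the bead-bound fluorescent RNA probe, cutting fluorescence to under half of the solvent control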;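 also: counterscreen run without GRK2 so only probe quenching by compound is measured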
GRK2 confirm 2 = human GRK2 inhibition confirmation, cherry pick 2 | 360 tested, under 10 active | inhibition of aptamer binding, % at 10 µM | bead-bound GRK2, FAM-aptamer displacement, flow cytometry | AID 504782 | shares compounds with GRK2 inh;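 active = inhibition of aptamer binding above 40%, about triple the noise seen with nonglowing compounds, on plates passing quality control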;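 also: negative values mostly come from compounds that fluoresce themselves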
FAM quench CP2 = counter-screen for GRK2 binding hits: quenchers of fluorescent RNA aptamer; fluorescence response vs DMSO, % at 10 µM; carboxyfluorescein RNA aptamer beads, flow cytometry quenching; stronger effect = lower value; shares compounds with GRK2 inh; 360 tested, under 10 active;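 active = response vs DMSO under 50%, meaning signal dropped by over half, treated as fluorescence quencher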;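 also: labelled aptamer on streptavidin beads without GRK2 as a quench counter-screen; 100% = bead fluorescence of DMSO wells and lower means quenching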
* = called active by the depositor; i = inactive; u = inconclusive; x = no result shown. Rows were chosen to be rich in hits. Some 1.3% of all compounds tested hit in one or more screens of this group.

SMILES | GRK2 inh | MEX-5 binding | T cell HTS | Keap1-Nrf2 PPI | LANA DNA inh | EBV gp42 block | GRK2 CP1 | FAM quench CP1 | others
Cc1cccc(C)c1NC(=O)CN1C(=O)CCSc2ccc(S(=O)(=O)N3CCCC3)cc21 | 42* | -2 | 416 | -3 | -1 | x | -3 | 99
O=C(O)CCn1c(CO)nc2ccccc21 | 0 | 2 | 322 | -2 | 1 | -5 | x | x
COc1ccc(-c2nc(CNS(=O)(=O)c3ccc(OC)c(OC)c3)cs2)cc1 | 84* | 2 | 791 | -1 | 0 | -7 | 1 | 105
COc1ccc(NC(=O)CCCNC(=O)Cn2cnc3sc(C)c(C)c3c2=O)c(OC)c1 | 0 | 2 | 169 | 6 | -1 | x | x | x
Cc1cc2cc(CNC(=O)c3ccc(S(=O)(=O)N4CCCCC4)cc3)ccc2n1C | 66* | 1 | 361 | -6 | 0 | 18 | 0 | 99 | GRK2 confirm 2=-12;FAM quench CP2=100
C[C@@H]1O[C@@H](O[C@H]2[C@H](O[C@H]3C[C@]4(C)C(C[C@@H](O)C5C([C@]6(C)CC[C@@H](C(C)(C)O)O6)CC[C@]54C)[C@@]4(C)CC[C@H](O)C(C)(C)C34)O[C@H](CO)[C@@H](O)[C@@H]2O)[C@H](O)[C@H](O)[C@H]1O (stereo partly specified) | 7 | x | 760 | -2 | 1 | x | x | x
O=S(=O)(NCc1ccc(F)cc1)c1cc(Br)ccc1Br | 6 | x | i | -2 | 1 | x | x | x
CC(CCC(=O)O)C1CC[C@@]2(C)C3C(=O)CC4C(C)(C)C(O)CC[C@]4(C)C3C(=O)C[C@]12C (stereo partly specified) | 44* | 1 | 188 | 0 | -1 | -4 | 1 | 98
O=C1c2cccc3c(N4CCCCC4)ccc(c23)C(=O)N1c1ccc(O)cc1 | 0 | u | 154 | u | 12 | -7 | x | x
O=C1C(=O)c2ccc(-c3ccccc3)cc2-c2ccccc21 | 66* | 0 | 210 | -2 | 0 | -12 | 15 | 105
O=C(COc1cccnc1[N+](=O)[O-])NC1CCS(=O)(=O)C1 (stereo unspecified) | 70* | 1 | 229 | -3 | 0 | -3 | x | x | GRK2 confirm 2=-43;FAM quench CP2=101
O=C(c1ccco1)N1CCN(C(=O)c2cc(-c3ccncc3)nc3ccc(Br)cc23)CC1 | 5 | -4 | 189 | -7 | 3 | x | x | x
COCCN(C(=O)CN1CCc2ccccc21)c1c(N)n(Cc2ccccc2)c(=O)[nH]c1=O | 0 | x | 75 | -11 | -2 | x | x | x
COc1cc(/C=C2\SC(=S)N(NC(C)=O)C2=O)ccc1OC(=O)c1ccco1 | 0 | x | 182 | -2 | 0 | x | 2 | 95
CCCCCn1c(CN2CCN(C)CC2)nc2c1c(=O)n(C)c(=O)n2C | 3 | -2 | 625 | -3 | 2 | -22 | x | x
COc1cccc(Nc2nc3ccccc3nc2NS(=O)(=O)c2cccs2)c1 | 1 | -7 | 422 | -4 | 1 | 16 | x | x
COc1cc(OC)cc(-c2c(-c3cccs3)c3cc(-c4cnc(OC)nc4)ccc3n2C)c1 | 68* | x | 292 | -1 | 0 | x | -7 | 105
COc1ccc(-n2c(=O)n(Cc3ccccc3)c(=O)c3[nH]cnc32)cc1 | 0 | 1 | 341 | -3 | -2 | -7 | x | x
Cc1cccc(CN2CCN(CC(C)C)C(CCO)C2)n1 (stereo unspecified) | 1 | -9 | 230 | 2 | 0 | -13 | x | x
COC(=O)Cn1c(CN2CCOCC2)nc2c1c(=O)[nH]c(=O)n2C | 34 | 3 | 419 | -6 | -1 | 0 | -2 | 100
CN(CC(=O)Nc1cccc(F)c1)CC(=O)N(C)c1c(N)n(Cc2ccccc2)c(=O)[nH]c1=O | 0 | x | 185 | -3 | -1 | x | x | x
C=CCOc1ccc(/C=C/C(=O)OCC(=O)NCc2cccs2)cc1 | 1 | -1 | 191 | 1 | -1 | x | x | x
COc1ccc(OC)c(NC(=O)Cc2c(C(=O)O)n(C)c3ccccc23)c1 | 47* | -1 | 532 | 1 | 5 | x | x | x | GRK2 confirm 2=22;FAM quench CP2=99
O=C(N/N=C/c1c(O)ccc2ccccc12)Nc1ccccc1 | 43* | u | 866 | x | x | x | -2 | 99
C[C@@H]1NC(=O)OC1c1ccco1 (stereo partly specified) | 76* | x | 357 | -2 | -2 | x | 5 | 99
SMILES | GRK2 inh | MEX-5 binding | T cell HTS | Keap1-Nrf2 PPI | LANA DNA inh | EBV gp42 block | GRK2 CP1 | FAM quench CP1 | others
O=C1NC(=S)S/C1=C/c1ccc(OC(=O)c2ccco2)cc1 | 1 | 2 | 408 | -4 | 0 | x | x | x
O=S1(=O)CCOC[C@H](CC2CCCCC2)N1Cc1ccccc1F | 3 | 1 | 610 | 0 | -1 | x | x | x
O=C(CSC1=NS(=O)(=O)c2cc(F)ccc2N1)Nc1cccc(F)c1 | 5 | 0 | i | -3 | 1 | x | x | x
O=C(O)c1ccccc1-c1nnc2c(Cl)cc(C(F)(F)F)cn12 | 7 | 0 | 251 | 0 | -2 | x | 2 | 101
O=C(CCS(=O)(=O)c1ccc(Cl)cc1)Nc1ccccc1Br | 0 | -1 | 21 | -2 | -4 | x | x | x
COc1ccc(CCN2CCCC(CN(C)Cc3cc(OC)ccc3OC)C2)cc1 (stereo unspecified) | 0 | 0 | 96 | -5 | -5 | x | x | x
CC1CC(C)CN(S(=O)(=O)c2cccc(C(=O)OCCN3CCCC3=O)c2)C1 (stereo unspecified) | 89* | -1 | 467 | -1 | 3 | -5 | 2 | 98
NS(=O)(=O)c1ccc(-c2ccc(/C=C3\SC(=S)N(C4CCS(=O)(=O)C4)C3=O)o2)cc1 (stereo unspecified) | 0 | x | 150 | -6 | -1 | -9 | x | x
CCn1nc(NC(=O)C(C)C)c2cc3cccc(C)c3nc21 | 2 | -1 | 70 | -9 | 0 | x | x | x
CN(C)c1ccc(NC(=O)Nc2cccc3ccccc23)cc1 | 9 | 2 | 528 | -2 | 0 | -7 | x | x
O=C(NCC1OCCc2ccccc21)c1ccc(NC(=O)c2ccc(Cl)cc2Cl)cc1 (stereo unspecified) | 1 | 2 | 212 | 2 | 2 | 7 | x | x
Cc1ccc(/C=N/NC(=O)CSc2nc3ccccc3n2C)s1 | 0 | 1 | 218 | 1 | 0 | -21 | x | x
COCc1nnc(NC(=O)CCCOc2ccccc2)s1 | 0 | 2 | 589 | 0 | -2 | -4 | x | x
